Reference: ChEMBL document CHEMBL1155415, “Synthesis, characterization, and in vitro antimicrobial activities of 5-alkenyl/hydroxyalkenyl-2-phenylamine-1,3,4-oxadiazoles and thiadiazoles” (2010)
Converted amounts (≈) assume the structure as drawn.

Key:
Format in all cases: functional
[1] = system: Staphylococcus aureus; test: Antibacterial activity against Staphylococcus aureus ATCC 25923 after 24 hrs by two fold dilution technique; conditions: ATCC 25923, 24 h
How it was run: (§1)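 Broth dilution MIC. Nutrient broth held log two-fold serial dilutions of compound and was inoculated with about 5 × 10⁵ c.f.u./ml of actively dividing bacteria. Incubation was 24 h at 37 °C, with growth checked visually and spectrophotometrically. MIC is the lowest concentration arresting growth.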

[2] = system: Aspergillus fumigatus; test: Antifungal activity against Aspergillus fumigatus after 48 hrs by two fold dilution technique
How it was run: (§2)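 Broth MIC. Broth with log two-fold serial dilutions of compound was inoculated with about 1.6 × 10⁴–6 × 10⁴ c.f.u./ml of fungus and incubated 48 h at 35 °C. MIC is the lowest concentration arresting fungal growth.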

[3] = system: Klebsiella pneumoniae; test: Antibacterial activity against Klebsiella pneumoniae after 24 hrs by disc diffusion method
How it was run: (§3)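 Agar disc diffusion. A standard inoculum of […] c.f.u./ml (0.5 McFarland) was spread evenly on agar. 6 mm Whatman no. 1 paper discs, dry-heat sterilized (140 °C, 1 h), were soaked in test compound and placed on nutrient agar. Plates were inverted and incubated 24 h at 37 °C. Read-out: diameter of the inhibition zone.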

[4] = system: Candida albicans; test: Ratio of MFC to MIC for Candida albicans
How it was run: (§4)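 MFC: 0.1 ml from each MIC tube was spread on agar and colonies were counted after 48 h at 35 °C. MFC is the lowest concentration killing 99.9% of the inoculum. The MFC/MIC ratio was then calculated to classify activity as fungistatic or fungicidal.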

[5] = system: Streptococcus pyogenes; test: Antibacterial activity against Streptococcus pyogenes after 18 to 24 hrs
[6] = system: Klebsiella pneumoniae; test: Antibacterial activity against Klebsiella pneumoniae after 24 hrs by two fold dilution technique; how it was run: as §1
[7] = system: Talaromyces marneffei; test: Ratio of MFC to MIC for Penicillium marneffei; how it was run: as §4
[8] = system: Streptococcus pyogenes; test: Antibacterial activity against Streptococcus pyogenes after 24 hrs by disc diffusion method; how it was run: as §3
[9] = system: Staphylococcus aureus; test: Antibacterial activity against Staphylococcus aureus ATCC 25923 after 24 hrs by disc diffusion method; how it was run: as §3
[10] = system: Trichophyton mentagrophytes; test: Antifungal activity against Trichophyton mentagrophytes after 48 hrs by two fold dilution technique; how it was run: as §2
[11] = system: Candida albicans; test: Antifungal activity against Candida albicans after 48 hrs by two fold dilution technique; how it was run: as §2
[12] = system: Escherichia coli; test: Antibacterial activity against Escherichia coli ATCC 25922 after 18 to 24 hrs
[13] = system: Aspergillus fumigatus; test: Antifungal activity against Aspergillus fumigatus after 48 hrs by disk diffusion method
How it was run: (§5)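 Agar well diffusion with compounds in DMSO. The dish was lawned with a saline spore suspension, excess decanted, and dried 1 h at 37 °C. Wells were punched. Read-out: inhibition zone in mm. Griseofulvin served as standard and DMSO as negative control.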

[14] = system: Aspergillus fumigatus; test: Ratio of MFC to MIC for Aspergillus fumigatus; how it was run: as §4
[15] = system: Trichophyton mentagrophytes; test: Ratio of MFC to MIC for Trichophyton mentagrophytes; how it was run: as §4
[16] = system: Trichophyton mentagrophytes; test: Antifungal activity against Trichophyton mentagrophytes after 48 hrs by disk diffusion method; how it was run: as §5
[17] = system: Pseudomonas aeruginosa; test: Antibacterial activity against Pseudomonas aeruginosa ATCC 27853 after 18 to 24 hrs
[18] = system: Talaromyces marneffei; test: Antifungal activity against Penicillium marneffei after 48 hrs by disk diffusion method; how it was run: as §5
[19] = system: Candida albicans; test: Antifungal activity against Candida albicans after 48 hrs by disk diffusion method; how it was run: as §5
[20] = system: Escherichia coli; test: Antibacterial activity against Escherichia coli ATCC 25922 after 24 hrs by disc diffusion method; how it was run: as §3
[21] = system: Streptococcus pyogenes; test: Antibacterial activity against Streptococcus pyogenes after 24 hrs by two fold dilution technique; how it was run: as §1
[22] = system: Talaromyces marneffei; test: Antifungal activity against Penicillium marneffei after 48 hrs by two fold dilution technique; how it was run: as §2
[23] = system: Staphylococcus aureus; test: Antibacterial activity against Staphylococcus aureus ATCC 25923 after 18 to 24 hrs
[24] = system: Escherichia coli; test: Antibacterial activity against Escherichia coli ATCC 25922 after 24 hrs by two fold dilution technique; conditions: ATCC 25922, 24 h; how it was run: as §1
[25] = system: Pseudomonas aeruginosa; test: Antibacterial activity against Pseudomonas aeruginosa ATCC 27853 after 24 hrs by disc diffusion method; how it was run: as §3
[26] = system: Klebsiella pneumoniae; test: Antibacterial activity against Klebsiella pneumoniae after 18 to 24 hrs
[27] = system: Pseudomonas aeruginosa; test: Antibacterial activity against Pseudomonas aeruginosa ATCC 27853 after 24 hrs by two fold dilution technique; conditions: ATCC 27853, 24 h; how it was run: as §1
[28] = system: Klebsiella pneumoniae; test: Antibacterial activity against Klebsiella pneumoniae at 30 ug after 24 hrs by disc diffusion method; conditions: read-out: DIZ; how it was run: as §3
[29] = system: Streptococcus pyogenes; test: Antibacterial activity against Streptococcus pyogenes at 30 ug after 24 hrs by disc diffusion method; conditions: read-out: DIZ; how it was run: as §3
[30] = system: Escherichia coli; test: Antibacterial activity against Escherichia coli ATCC 25922 at 30 ug after 24 hrs by disc diffusion method; conditions: ATCC 25922, 24 h, read-out: DIZ; how it was run: as §3
[31] = system: Staphylococcus aureus; test: Antibacterial activity against Staphylococcus aureus ATCC 25923 at 30 ug after 24 hrs by disc diffusion method; conditions: ATCC 25923, 24 h, read-out: DIZ
How it was run: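 Disc diffusion. Inoculum of […] c.f.u./ml (0.5 McFarland) spread on sterile nutrient agar plates. 6 mm Whatman no. 1 paper discs, dry-heat sterilised at 140 °C for 1 h, soaked in a known concentration of compound, then placed on the agar. DMSO disc as negative control. Plates inverted, incubated 24 h at 37 °C. Zone of inhibition diameter measured in mm.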

[32] = system: Pseudomonas aeruginosa; test: Antibacterial activity against Pseudomonas aeruginosa ATCC 27853 at 30 ug after 24 hrs by disc diffusion method; conditions: ATCC 27853, 24 h, read-out: DIZ; how it was run: as §3

`CCCCC/C=C\CCC(O)CCCCCCCc1nnc(Nc2ccccc2)s1` (stereo unspecified) gave an MIC [1] of 6.25 µg/mL (≈ 14.5 µM), an MFC [2] of 50 µg/mL (≈ 116 µM) and an MIC [2] of 25 µg/mL (≈ 58.2 µM). The “diameter of the inhibition zone (DIZ)” value [3] was 19.9 mm, the Ratio [4] was 2 and the MBC [5] was 25 µg/mL (≈ 58.2 µM). For the same compound, the MIC [6] was 6.25 µg/mL (≈ 14.5 µM), the Ratio [7] was 4 and the “diameter of the inhibition zone (DIZ)” value [8] was 21.1 mm. For the same compound, the “diameter of the inhibition zone (DIZ)” value [9] was 20.8 mm, the MFC [10] was 100 µg/mL (≈ 233 µM) and the MIC [10] was 25 µg/mL (≈ 58.2 µM). For the same compound, the MFC [11] was 50 µg/mL (≈ 116 µM), the MIC [11] was 25 µg/mL (≈ 58.2 µM) and the MBC [12] was 12.5 µg/mL (≈ 29.1 µM). For the same compound, the “diameter of the inhibition zone (DIZ)” value [13] was 21.8 mm, the Ratio [14] was 2 and the Ratio [15] was 4. The “diameter of the inhibition zone (DIZ)” value [16] was 19 mm, the MBC [17] was 25 µg/mL (≈ 58.2 µM) and the “diameter of the inhibition zone (DIZ)” value [18] was 15.2 mm. For the same compound, the “diameter of the inhibition zone (DIZ)” value [19] was 24.9 mm, the “diameter of the inhibition zone (DIZ)” value [20] was 22.9 mm and the MIC [21] was 6.25 µg/mL (≈ 14.5 µM). The MFC [22] was 100 µg/mL (≈ 233 µM), the MIC [22] was 25 µg/mL (≈ 58.2 µM) and the MBC [23] was 12.5 µg/mL (≈ 29.1 µM). The MIC [24] was 6.25 µg/mL (≈ 14.5 µM), the “diameter of the inhibition zone (DIZ)” value [25] was 25.9 mm and the MBC [26] was 6.25 µg/mL (≈ 14.5 µM). For the same compound, the MIC [27] was 6.25 µg/mL (≈ 14.5 µM).
Work on `O=C(N[C@H](CO)[C@H](O)c1ccc([N+](=O)[O-])cc1)C(Cl)Cl` [CHLORAMPHENICOL] yielded an MIC [1] of 6.25 µg/mL (≈ 19.3 µM), an MBC [5] of 12.5 µg/mL (≈ 38.7 µM) and an MIC [6] of 6.25 µg/mL (≈ 19.3 µM). The zone of inhibition at 30 µg/disc [28] was 19 mm, the zone of inhibition at 30 µg/disc [29] was 23 mm and the zone of inhibition at 30 µg/disc [30] was 27 mm. It also gave an MBC [12] of 12.5 µg/mL (≈ 38.7 µM), an MBC [17] of 12.5 µg/mL (≈ 38.7 µM) and an MIC [21] of 6.25 µg/mL (≈ 19.3 µM). The MBC [23] was 12.5 µg/mL (≈ 38.7 µM), the MIC [24] was 6.25 µg/mL (≈ 19.3 µM) and the zone of inhibition at 30 µg/disc [31] was 22 mm. The MBC [26] was 12.5 µg/mL (≈ 38.7 µM), the zone of inhibition at 30 µg/disc [32] was 32 mm and the MIC [27] was 6.25 µg/mL (≈ 19.3 µM).
